HCV core dimer = HCV core protein dimerization inhibition; TR-FRET GST/Flag-core106 dimerization, 1536-well; inhibition, % at 5 µM; hit rate 0.33% among 300,000; AID 1899;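 active means inhibition above the mean of all tested compounds plus 3 SD, set per screening campaign, cut at about 45% in these data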
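Assay system: tagged HCV core106 pair (GST and Flag); medium: KF-containing HEPES buffer, pH 7.45, DTT, CHAPS, BSA; also added: Eu donor and XL665 acceptor anti-tag antibodies; dosing: 5 µM single dose; timing: compound-protein-antibody incubation 4 h at 22.5 °C; signal: TR-FRET 671 and 617 nm emission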
HSF1 activator = increases HSF-1 driven luciferase reporter signal. NIH3T3-HGL HSF-1 luciferase reporter, MG132, 8 h; 100% = twice DMSO control signal. hit rate 1.7% among 300,000. activation, % at 9 µM;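 active means mean replicate activation of at least 50% with a set share of replicates each reaching 50%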
HSF1 inhib = HSF1 inhibition | NIH3T3-HGL HSE-luciferase, MG132-induced, luminescence 8 h; stronger effect = lower value | hit rate 0.77% among 300,000 | AID 2098 | activity change, negative = inhibition, % at 7.5 µM (by protocol);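 active means more than half of replicate wells show activity change below -50%, luminescence cut by over half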;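 further: luciferase reports HSF-1 transcriptional activity via heat shock element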
DNA FID counter = displaces DNA intercalator in HCV helicase counter-screen | AID 1845 | DNA fluorescent intercalator displacement, fluorescence | inhibition, % at 7.9 µM | hit rate 0.17% among 290,000; in the data active means inhibition above about 37%;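 further: higher means more ethidium bromide displaced from hairpin DNA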
HSP90 refold inh = HSP90 refolding inhibition in rabbit reticulocyte lysate; inhibition, % at 5.6 µM; luciferase refolding luminescence, 3 h; AID 1789; hit rate 0.91% among 290,000;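 active means inhibition above the screen-wide mean plus 3 SD, computed separately per campaign, cut at about 16% in these data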;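 further: inhibitors lower the luminescence because luciferase stays unfolded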
HCV NS3 hel inh = blocks Hepatitis C virus NS3 helicase unwinding. NS3 helicase DNA unwinding, Cy5 molecular beacon fluorescence. inhibition, % at 10.9 µM. hit rate 0.56% among 290,000;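 active means inhibition above the mean of all tested compounds plus 3 SD, set per campaign, cut at about 35% in these data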
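test system = hepatitis C virus NS3 helicase domain fragment enzyme | reagent = annealed dual-labelled DNA beacon duplex, ATP-started | times = 1 h at 25 °C | detection = Cy5 fluorescence, 0 and 60 min reads | read-out basis = percent inhibition from t60/t0 fluorescence ratio | control set = DMSO and thioflavine S | replication = one well per compound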
HSP90 inh confirm = HSP90 inhibition, confirmation assay. rabbit reticulocyte lysate, luciferase refolding luminescence, 3 h. shares compounds with HSP90 refold inh. inhibition, % at 5.9 µM. AID 1846. hit rate 64% among 2,300; in the data active means inhibition above about 18%
FLuc counter = firefly luciferase inhibition, HSP90 counter-screen; AID 1847; purified native firefly luciferase, luminescence; shares compounds with HSP90 refold inh; hit rate 48% among 2,300; inhibition, % at 5.9 µM;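 active means inhibition above the mean inhibition of all tested sample wells plus 3 SD, cut at about 10% in these data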
Target sequence (P08659 whole entry, looked up): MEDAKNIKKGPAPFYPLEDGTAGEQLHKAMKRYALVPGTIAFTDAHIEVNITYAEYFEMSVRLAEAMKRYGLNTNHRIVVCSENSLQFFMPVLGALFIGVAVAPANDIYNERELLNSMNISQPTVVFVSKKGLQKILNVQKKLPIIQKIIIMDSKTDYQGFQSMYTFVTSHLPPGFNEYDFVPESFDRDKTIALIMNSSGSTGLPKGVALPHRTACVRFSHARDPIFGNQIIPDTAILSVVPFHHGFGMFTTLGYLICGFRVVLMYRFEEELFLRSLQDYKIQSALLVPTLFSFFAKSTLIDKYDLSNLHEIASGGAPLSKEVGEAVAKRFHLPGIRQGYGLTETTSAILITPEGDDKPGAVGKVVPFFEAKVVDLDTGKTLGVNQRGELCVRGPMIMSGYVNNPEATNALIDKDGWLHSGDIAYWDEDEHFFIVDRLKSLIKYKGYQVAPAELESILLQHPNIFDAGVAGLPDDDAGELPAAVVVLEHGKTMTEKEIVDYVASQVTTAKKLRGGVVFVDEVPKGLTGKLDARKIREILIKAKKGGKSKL
Of the large screens only hits and unclear results are named; the others gave an inactive call (follow-up assays come after a bar, where shown). Sampled rows, rich in hits. Any-hit rate of the full collection: about 3.9%.

O=C(CN(Cc1ccccc1)C(=O)c1ccco1)NCc1ccc(F)cc1	none
Cc1ccc(S(=O)(=O)N2CCC(=O)N(CCOC(=O)Nc3cccc(Cl)c3)CC2)cc1	none
O=c1c2cccc3c2c(nn1CN1CCOCC1)-c1ccccc1-3	none
Cc1cccc(N2CCN(C(=O)CN3C(=O)C4CC=CCC4C3=O)CC2)c1C (stereo unspecified)	none
Cc1ccc(NC2CCCN(C(=O)c3ccc4nccnc4c3)C2)cc1C (stereo unspecified)	none (no result: HCV core dimer)
O=c1[nH]c2ccccc2nc1/C=C(\O)c1cccs1	none
Cc1ccc(NS(=O)(=O)c2cccc(C(=O)Nc3cc(C)on3)c2)cc1	none
Cc1cccn2c(=O)c3cc(C#N)c(=O)n(CC4CCCO4)c3nc12 (stereo unspecified)	none (no result: HCV core dimer, HSF1 activator, HSF1 inhib)
CCOc1cc(C(=O)OCC(=O)Nc2cc(C)on2)cc(OCC)c1OCC	none
CCOc1ncccc1C(=O)NNC(=O)c1ccccc1-n1cccc1	none
Cc1nc(NC(=O)c2ccccc2)sc1-c1csc(Nc2cccc(Cl)c2)n1	HSP90 refold inh 42 | HSP90 inh confirm 27 | FLuc counter inactive
S=C(Nc1ccccc1Cl)N1CCC(c2ccccc2)C1 (stereo unspecified)	none
COc1ccc(/C=C/C(=O)Nc2nonc2NC(C)=O)cc1	none
Cc1ccc(NC(=O)CCNC(=O)Cn2ccc3ccccc3c2=O)cc1F	HSP90 refold inh 44.0 | HSP90 inh confirm 25.5 | FLuc counter 22.7
O=C1CCC(/C=C/c2ccccc2)=NN1Cc1ccc(F)cc1	none
Cc1ccc(CSC2=Nc3ccccc3C3=NC(=O)CN23)cc1	none
COC(C[C@@H](O)C[C@@H](O)[C@@H](C)OCc1ccccc1)OC	none (no result: DNA FID counter, HSP90 refold inh, HCV NS3 hel inh)
Cc1cc(C(=O)Nc2ccc3c(c2)OCCO3)ccc1[N+](=O)[O-]	HSP90 refold inh 28 | HSP90 inh confirm 59 | FLuc counter 51
CC(=O)N(C)c1ccc(N=NC2C(=O)N(C(N)=S)N=C2C)cc1 (stereo unspecified)	HSP90 refold inh 18.0 | HSP90 inh confirm 17.5 | FLuc counter inactive
Cc1nc(NC(=O)c2ccco2)sc1-c1csc(Nc2ccc(Cl)cc2)n1	HSP90 refold inh 19 | HSP90 inh confirm inactive | FLuc counter inactive
C=CCOC(=O)C1=C(C)NC(=O)NC1c1ccc(OC(=O)c2ccco2)c(OC)c1 (stereo unspecified)	none
Cc1ccc(-n2[nH]c3c4c(ccc3c2=O)C(=O)c2ccccc2C4=O)cc1	none
COc1ccc(C2=NN(c3ccc(C(=O)O)cc3)C(c3ccc(OC)c(OC)c3)C2)cc1 (stereo unspecified)	HSP90 refold inh 19.4 | HSP90 inh confirm 46.0 | FLuc counter 38.4
N/C(=N\OC(=O)c1cccc(Br)c1)c1ccccn1	HSP90 refold inh 42 | HSP90 inh confirm 26 | FLuc counter 74
Cc1ccc(S(=O)(=O)CCC(=O)OCC(=O)NCCc2ccccc2)cc1	none (no result: DNA FID counter, HSP90 refold inh, HCV NS3 hel inh)
CS(=O)(=O)c1ccc2nc(NC(=O)Nc3ccccc3F)sc2c1	HSP90 refold inh 17.7 | HSP90 inh confirm 18.4 | FLuc counter inactive
O=C(CSc1cn(CCNC(=O)c2ccc3ccccc3c2)c2ccccc12)NCc1ccco1	HSP90 refold inh 18.9 | HSP90 inh confirm 21.8 | FLuc counter inactive
CCc1ccc(S(=O)(=O)/N=C2/C=C(Sc3ncn[nH]3)C(=O)c3ccccc32)cc1	HSP90 refold inh 87.5 (no result: HSF1 activator, HSF1 inhib) | HSP90 inh confirm 32.6 | FLuc counter 34.0
COc1ccc(C)cc1NC(=O)NNC(=O)C(C)Oc1ccc(F)cc1Cl (stereo unspecified)	HSP90 refold inh 20.5 | HSP90 inh confirm inactive | FLuc counter inactive
CCCc1cc(=O)oc2cc(OCC(=O)NCC3CCC(C(=O)O)CC3)ccc12 (stereo unspecified)	HSP90 refold inh 25 | HSP90 inh confirm inactive | FLuc counter inactive
NC(=O)CC(NC(=O)c1ccc(Br)cc1)c1ccc(N2CCCCCCC2)c([N+](=O)[O-])c1 (stereo unspecified)	none
COc1ccc(C(=O)NCCC2=CCCCC2)cc1	HSP90 refold inh 31.9 | HSP90 inh confirm 53.6 | FLuc counter 48.4
CC(OC(=O)c1ccc2c(=O)n3c(nc2c1)CCCCC3)C(N)=O (stereo unspecified)	none
N#Cc1cc2ccccc2nc1N	HSP90 refold inh 20.0 | HSP90 inh confirm inactive | FLuc counter inactive
